{
  "source": "ChEMBL document CHEMBL3526140",
  "about": "“Prediction of human intestinal absorption of the prodrug temocapril by in situ single-pass perfusion using rat intestine with modified hydrolase activity” (Drug Metab Dispos, 2011)",
  "key": {"[1]": {"system": "Jejunum", "assay": "Drug uptake in Wistar rat jejunum pre-perfused with 400 uM CES inhibitor BNPP assessed as rate of drug disappearance at 100 uM at pH 5.4 by in-situ single-pass perfusion method", "assay_type": "ADME, tissue-based", "details": "in vivo, pH 5.4, 100 µM", "how_it_was_run": "(§1)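 Same in situ jejunal single-pass perfusion, with carboxylesterase blocked by pre-perfusing the lumen with 400 µM BNPP for 40 min. Then 100 µM drug in luminal phosphate buffer (pH 5.4 or 6.4) at 0.2 ml/min. Vascular Krebs–Henseleit (pH 7.4) at 2.5 ml/min. Luminal, vascular and tissue levels measured by HPLC. Rates are luminal disappearance and appearance in lumen or mesenteric vein. Mean ± S.D., n = 3.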"}, "[2]": {"assay": "Permeability in Wistar rat jejunum at 100 uM at pH 5.4 by in-situ single-pass perfusion method", "assay_type": "ADME, tissue-based", "details": "other: in-situ single-pass perfusion of the jejunum, read-out: Peff (converted)", "how_it_was_run": "(§2)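 Rats fasted 18–24 h and anesthetized with intraperitoneal pentobarbital. Jejunal loop perfused at 0.2 ml/min with phosphate buffer (pH 5.4, 6.4 or 7.4) containing 100 μM drug and FD-4 (0.1 mg/ml). Vascular perfusate was Krebs–Henseleit bicarbonate buffer (pH 7.4) at 2.5 ml/min, segment kept at 37°C. Drug and metabolite measured by HPLC (UV 258 nm). Peff normalized to 10 cm intestine; mean ± S.D., n = 3–6.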"}, "[3]": {"assay": "Drug hydrolysis in Wistar rat duodenal S9 fraction in presence of 1 mM CES inhibitor BNPP", "assay_type": "ADME, Duodenum", "how_it_was_run": "(§3)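 Duodenal or jejunal mucosa from fasted rats homogenized in 50 mM HEPES (pH 7.4) with 1.15% KCl; S9 is the 9000 g supernatant. S9 pre-incubated 5 min at 37°C, then drug added at 10–500 µM final (1% DMSO). Run for 20 min, stopped with acetonitrile, temocaprilat formed measured by HPLC. Km and Vmax from Michaelis–Menten nonlinear fit. Inhibitor (1 mM BNPP) pre-incubated 5 min. Results as % of control.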"}, "[4]": {"system": "Jejunum", "assay": "Drug uptake in Wistar rat jejunum pre-perfused with 400 uM CES inhibitor BNPP assessed as rate of drug appearance at 100 uM at pH 6.4 by in-situ single-pass perfusion method", "assay_type": "ADME, tissue-based", "details": "in vivo, pH 6.4, 100 µM", "how_it_was_run": "as §1"}, "[5]": {"assay": "Permeability in Wistar rat jejunum pre-perfused with 400 uM CES inhibitor BNPP at 100 uM at pH 5.4 by in-situ single-pass perfusion method", "assay_type": "ADME, tissue-based", "details": "other: in-situ single-pass perfusion of the jejunum, pH 5.4, with BNPP (CES inhibitor) 400 uM, read-out: Peff (converted)", "how_it_was_run": "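Fasted, pentobarbital-anesthetized rats. Jejunum pre-perfused with BNPP (400 µM) for 40 min to inhibit CES. Lumen then perfused at 0.2 ml/min with 100 μM drug in phosphate buffer (pH 5.4 or 6.4). Vascular side received Krebs–Henseleit buffer (pH 7.4) at 2.5 ml/min. Luminal drug quantified by HPLC; Peff normalized to 10 cm segment; mean ± S.D., n = 3.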"}, "[6]": {"system": "Jejunum", "assay": "Apparent hydrolytic clearance in Wistar rat jejunum pre-perfused with 400 uM CES inhibitor BNPP at 100 uM at pH 5.4 by in-situ single-pass perfusion method", "assay_type": "ADME, tissue-based", "details": "in vivo, pH 5.4, 100 µM", "how_it_was_run": "as §1"}, "[7]": {"assay": "Permeability in Wistar rat jejunum at 100 uM at pH 6.4 by in-situ single-pass perfusion method", "assay_type": "ADME, tissue-based", "details": "other: in-situ single-pass perfusion of the jejunum, read-out: Peff (converted)", "how_it_was_run": "as §2"}, "[8]": {"system": "Jejunum", "assay": "Apparent absorption clearance in Wistar rat jejunum at 100 uM at pH 7.4 by in-situ single-pass perfusion method", "assay_type": "ADME, tissue-based", "details": "in vivo, pH 7.4, 100 µM", "how_it_was_run": "(§4)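 Rats fasted 18–24 h, anesthetized with intraperitoneal pentobarbital. Isolated cannulated jejunal segment kept at 37°C in Krebs–Henseleit buffer with 3% BSA and 10 mM glucose. Vascular perfusion with Krebs–Henseleit (pH 7.4) at 2.5 ml/min. Lumen perfused at 0.2 ml/min with phosphate buffer (pH 5.4, 6.4 or 7.4) containing 100 µM drug plus FD-4. Luminal and vascular samples assayed by HPLC (UV 258 nm). Parameters normalized to 10 cm intestine. Mean ± S.D., n = 3–6.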"}, "[9]": {"system": "Jejunum", "assay": "Apparent hydrolytic clearance in Wistar rat jejunum at 100 uM at pH 7.4 by in-situ single-pass perfusion method", "assay_type": "ADME, tissue-based", "details": "in vivo", "how_it_was_run": "as §4"}, "[10]": {"system": "Jejunum", "assay": "Drug uptake in Wistar rat jejunum pre-perfused with 400 uM CES inhibitor BNPP assessed as rate of temocaprilat disappearance at 100 uM at pH 6.4 by in-situ single-pass perfusion method", "assay_type": "ADME, tissue-based", "details": "in vivo, pH 6.4, 100 µM", "how_it_was_run": "as §1"}, "[11]": {"system": "Jejunum", "assay": "Drug uptake in Wistar rat jejunum pre-perfused with 400 uM CES inhibitor BNPP assessed as rate of temocaprilat appearance at 100 uM at pH 6.4 by in-situ single-pass perfusion method", "assay_type": "ADME", "details": "in vivo, pH 6.4, 100 µM", "how_it_was_run": "as §1"}, "[12]": {"system": "Jejunum", "assay": "Apparent hydrolytic clearance in Wistar rat jejunum pre-perfused with 400 uM CES inhibitor BNPP at 100 uM at pH 6.4 by in-situ single-pass perfusion method", "assay_type": "ADME, tissue-based", "details": "in vivo, pH 6.4, 100 µM", "how_it_was_run": "as §1"}, "[13]": {"system": "Jejunum", "assay": "Drug hydrolysis in intact Wistar rat jejunum mucosal homogenate at 500 uM assessed per mg protein", "assay_type": "ADME, tissue-based", "details": "tissue homogenate", "how_it_was_run": "(§5)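 Jejunal mucosal homogenate or S9 (HEPES pH 7.4/KCl) taken from intact jejunum, or after 40 min perfusion with or without 400 µM BNPP. Protein at 400 µg/ml incubated at 37°C with 500 µM drug. Added BNPP (100 or 1000 µM) pre-incubated 5 min. Temocaprilat formed measured by HPLC and given as nmol/min/mg protein and % of control. Mean ± S.D., n = 4.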"}, "[14]": {"system": "Jejunum", "assay": "Drug hydrolysis in intact Wistar rat jejunum mucosal homogenate at 500 uM assessed per mg protein in presence of 1000 uM CES inhibitor BNPP", "assay_type": "ADME, tissue-based", "details": "tissue homogenate", "how_it_was_run": "as §5"}, "[15]": {"assay": "Drug hydrolysis in intact Wistar rat jejunal S9 fraction at 500 uM assessed per mg protein in presence of 1000 uM CES inhibitor BNPP", "assay_type": "ADME, Jejunum", "details": "s9, 500 µM", "how_it_was_run": "as §5"}, "[16]": {"assay": "Drug hydrolysis in perfused Wistar rat jejunal S9 fraction at 500 uM assessed per mg protein in presence of 400 uM CES inhibitor BNPP", "assay_type": "ADME, Jejunum", "details": "s9, 500 µM", "how_it_was_run": "as §5"}, "[17]": {"assay": "Partition coefficient, log P between n-octanol and phosphate buffer at pH 7.4", "assay_type": "physicochemical"}, "[18]": {"system": "Jejunum", "assay": "Intracellular drug level in Wistar rat jejunum at 100 uM at pH 5.4 by in-situ single-pass perfusion method", "assay_type": "ADME, tissue-based", "details": "in vivo", "how_it_was_run": "as §4"}, "[19]": {"system": "Jejunum", "assay": "Intracellular drug level in Wistar rat jejunum at 100 uM at pH 7.4 by in-situ single-pass perfusion method", "assay_type": "ADME, tissue-based", "details": "in vivo, pH 7.4, 100 µM", "how_it_was_run": "as §4"}, "[20]": {"system": "Jejunum", "assay": "Intracellular drug level in Wistar rat jejunum treated with Temocaprilat at 100 uM at pH 5.4 by in-situ single-pass perfusion method", "assay_type": "ADME, tissue-based", "details": "in vivo, pH 5.4, 100 µM"}, "[21]": {"system": "Jejunum", "assay": "Intracellular drug level in Wistar rat jejunum treated with Temocaprilat at 100 uM at pH 6.4 by in-situ single-pass perfusion method", "assay_type": "ADME, tissue-based", "details": "in vivo"}, "[22]": {"system": "Jejunum", "assay": "Drug degradation in Wistar rat jejunum lumen assessed as rate of drug disappearance at 100 uM by in-situ single-pass perfusion method", "assay_type": "ADME, tissue-based", "how_it_was_run": "as §4"}, "[23]": {"system": "Jejunum", "assay": "Drug uptake in Wistar rat jejunum mesenteric vein assessed as rate of drug appearance at 100 uM by in-situ single-pass perfusion method", "assay_type": "ADME, tissue-based", "details": "in vivo", "how_it_was_run": "as §4"}, "[24]": {"assay": "Drug hydrolysis in Wistar rat duodenal S9 fraction assessed as rate of hydrolysis per mg protein", "assay_type": "ADME, Duodenum", "how_it_was_run": "as §3"}, "[25]": {"assay": "Drug hydrolysis in Wistar rat jejunal S9 fraction assessed as rate of hydrolysis per mg protein", "assay_type": "ADME, Jejunum", "how_it_was_run": "as §3"}, "[26]": {"assay": "Ratio of Vmax to Km for drug jejunal in Wistar rat jejunal S9 fraction assessed per mg protein"}},
  "data": [
    {"smiles": "CCOC(=O)[C@H](CCc1ccccc1)N[C@H]1CS[C@H](c2cccs2)CN(CC(=O)O)C1=O", "note": "[TEMOCAPRIL]", "values": [
      {"measurement": "CL", "setting": "[1]", "result": 2.98, "unit": "nmol/min"},
      {"measurement": "Papp at 100 µM", "setting": "[2]", "result": 76, "unit": "×10⁻⁶ cm/s"},
      {"measurement": "Stability", "setting": "[3]", "result": "Stable"},
      {"measurement": "CL", "setting": "[4]", "result": 0.696, "unit": "nmol/min"},
      {"measurement": "Papp at 100 µM", "setting": "[5]", "result": 49.8, "unit": "×10⁻⁶ cm/s"},
      {"measurement": "CL", "setting": "[6]", "result": 24.9, "unit": "µL/min"},
      {"measurement": "Papp at 100 µM", "setting": "[7]", "result": 57.2, "unit": "×10⁻⁶ cm/s"},
      {"measurement": "CL(app)", "setting": "[8]", "result": 1.23, "unit": "µL/min"},
      {"measurement": "CL", "setting": "[9]", "result": 43.2, "unit": "µL/min"},
      {"measurement": "CL", "setting": "[10]", "result": 1.17, "unit": "nmol/min"},
      {"measurement": "CL", "setting": "[11]", "result": 0.604, "unit": "nmol/min"},
      {"measurement": "CL", "setting": "[12]", "result": 19.5, "unit": "µL/min"},
      {"measurement": "Drug degradation", "setting": "[13]", "result": 4.17, "unit": "nmol/min"},
      {"measurement": "Drug degradation", "setting": "[14]", "result": 1.97, "unit": "nmol/min"},
      {"measurement": "Drug degradation", "setting": "[15]", "result": 0.488, "unit": "nmol/min"},
      {"measurement": "Drug degradation", "setting": "[16]", "result": 0.625, "unit": "nmol/min"},
      {"measurement": "logD", "setting": "[17]", "result": 0.1},
      {"measurement": "Drug uptake", "setting": "[18]", "result": 5.46, "unit": "nmol/g"},
      {"measurement": "Drug uptake", "setting": "[19]", "result": 1.02, "unit": "nmol/g"},
      {"measurement": "Drug uptake", "setting": "[20]", "result": 34.2, "unit": "nmol/g"},
      {"measurement": "Drug uptake", "setting": "[21]", "result": 18.1, "unit": "nmol/g"},
      {"measurement": "Drug degradation", "setting": "[22]", "result": 3.89, "unit": "nmol/min"},
      {"measurement": "Drug uptake", "setting": "[23]", "result": 0.147, "unit": "nmol/min"},
      {"measurement": "Vmax", "setting": "[24]", "result": 5.2, "unit": "nmol/min/mg"},
      {"measurement": "Vmax", "setting": "[25]", "result": 5.11, "unit": "nmol/min/mg"},
      {"measurement": "Vmax/Km", "setting": "[26]", "result": 108, "unit": "µL/min"}
    ]}
  ]
}
